Data: ChEMBL document CHEMBL1154312, “Inhibition of ErbB2(Her2) expression with small molecule transcription factor mimics” (Bioorg Med Chem Lett, 2009)
pIC50, pKd: −log10 of the molar value. Each block holds one compound with its values, some of them ahead of it. Calls of active or inactive are those of the source. The rule behind the calls is not given here.

Key:
[1] = molecular target: Mediator of RNA polymerase II transcription subunit 23 (Homo sapiens); assay: Inhibition of ESX-Med23 interaction assessed as binding affinity to Med23 (352-625) by fluorescence polarization
[2] = molecular target: T1, ETS-related transcription factor Elf-3/Vitamin D3 receptor-interacting protein (ESX/MED23) (Homo sapiens) (UniProt Q9ULK4+P78545); assay: Inhibition of ESX-Med23 interaction in human SK-BR-3 cells assessed as down regulation of ErbB2 expression at 25 uM by Western blotting; assay type: cell-based
Outline: (§1)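 SkBr3 cells treated 6 h with compound in DMSO at 0.625–50 μM (comparator 10, 50 μM), DMSO control; ErbB2 protein level by Western blot.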

[3] = molecular target: T1, ETS-related transcription factor Elf-3/Vitamin D3 receptor-interacting protein (ESX/MED23) (Homo sapiens); assay: Inhibition of ESX-Med23 interaction in human BT474 cells assessed as down regulation of ErbB2 expression up to 50 uM by Western blotting; assay type: cell-based; settings: BT-474
[4] = system: SK-BR-3; assay: Cytotoxicity against human SK-BR-3 cells after 24 hrs by WST-1 assay; assay type: functional, cell-based
[5] = molecular target: T1, ETS-related transcription factor Elf-3/Vitamin D3 receptor-interacting protein (ESX/MED23) (Homo sapiens); assay: Inhibition of ESX-Med23 interaction in human BT474 cells assessed as down regulation of ErbB2 expression after 24 hrs by Western blotting; assay type: cell-based; settings: BT-474
[6] = system: SCC-25; assay: Cytotoxicity against human SCC25 cells; assay type: functional, cell-based
[7] = system: CAL-27; assay: Cytotoxicity against human CAL27 cells; assay type: functional, cell-based
[8] = molecular target: T1, ETS-related transcription factor Elf-3/Vitamin D3 receptor-interacting protein (ESX/MED23) (Homo sapiens); assay: Inhibition of ESX-Med23 interaction in human SK-BR-3 cells assessed as down regulation of ErbB2 expression by Western blotting; assay type: cell-based
Outline: as §1

[9] = system: SCC-15; assay: Cytotoxicity against human SCC15 cells; assay type: functional, cell-based
[10] = molecular target: T1, ETS-related transcription factor Elf-3/Vitamin D3 receptor-interacting protein (ESX/MED23) (Homo sapiens); assay: Inhibition of ESX-Med23 interaction in human BT474 cells assessed as reduction in ErbB2 mRNA level after 6 hrs by qPCR relative to control; assay type: cell-based; settings: BT-474
Outline: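 BT-474 cells given compound in DMSO at 10 μM for 6 h; ErbB2 mRNA quantified by qPCR, normalized to GAPDH and expressed relative to DMSO; average of 16 experiments each in quadruplicate, s.e.m., Student's t-test.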

[11] = system: MCF7; assay: Cytotoxicity against human MCF7 cells after 24 hrs by WST-1 assay; assay type: functional, cell-based; settings: MCF7, 24 h

T1 sequence (P78545 whole entry, looked up): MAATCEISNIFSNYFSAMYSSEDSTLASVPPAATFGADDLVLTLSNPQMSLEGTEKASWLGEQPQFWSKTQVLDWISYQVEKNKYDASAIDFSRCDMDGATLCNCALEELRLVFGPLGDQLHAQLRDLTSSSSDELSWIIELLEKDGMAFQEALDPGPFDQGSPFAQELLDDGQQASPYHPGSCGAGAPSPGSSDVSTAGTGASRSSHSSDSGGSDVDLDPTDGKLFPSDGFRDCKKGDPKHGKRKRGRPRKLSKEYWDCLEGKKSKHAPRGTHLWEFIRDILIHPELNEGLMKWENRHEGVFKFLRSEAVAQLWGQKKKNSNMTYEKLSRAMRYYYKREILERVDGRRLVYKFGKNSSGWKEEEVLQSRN
T1 sequence (Q9ULK4 whole entry, looked up): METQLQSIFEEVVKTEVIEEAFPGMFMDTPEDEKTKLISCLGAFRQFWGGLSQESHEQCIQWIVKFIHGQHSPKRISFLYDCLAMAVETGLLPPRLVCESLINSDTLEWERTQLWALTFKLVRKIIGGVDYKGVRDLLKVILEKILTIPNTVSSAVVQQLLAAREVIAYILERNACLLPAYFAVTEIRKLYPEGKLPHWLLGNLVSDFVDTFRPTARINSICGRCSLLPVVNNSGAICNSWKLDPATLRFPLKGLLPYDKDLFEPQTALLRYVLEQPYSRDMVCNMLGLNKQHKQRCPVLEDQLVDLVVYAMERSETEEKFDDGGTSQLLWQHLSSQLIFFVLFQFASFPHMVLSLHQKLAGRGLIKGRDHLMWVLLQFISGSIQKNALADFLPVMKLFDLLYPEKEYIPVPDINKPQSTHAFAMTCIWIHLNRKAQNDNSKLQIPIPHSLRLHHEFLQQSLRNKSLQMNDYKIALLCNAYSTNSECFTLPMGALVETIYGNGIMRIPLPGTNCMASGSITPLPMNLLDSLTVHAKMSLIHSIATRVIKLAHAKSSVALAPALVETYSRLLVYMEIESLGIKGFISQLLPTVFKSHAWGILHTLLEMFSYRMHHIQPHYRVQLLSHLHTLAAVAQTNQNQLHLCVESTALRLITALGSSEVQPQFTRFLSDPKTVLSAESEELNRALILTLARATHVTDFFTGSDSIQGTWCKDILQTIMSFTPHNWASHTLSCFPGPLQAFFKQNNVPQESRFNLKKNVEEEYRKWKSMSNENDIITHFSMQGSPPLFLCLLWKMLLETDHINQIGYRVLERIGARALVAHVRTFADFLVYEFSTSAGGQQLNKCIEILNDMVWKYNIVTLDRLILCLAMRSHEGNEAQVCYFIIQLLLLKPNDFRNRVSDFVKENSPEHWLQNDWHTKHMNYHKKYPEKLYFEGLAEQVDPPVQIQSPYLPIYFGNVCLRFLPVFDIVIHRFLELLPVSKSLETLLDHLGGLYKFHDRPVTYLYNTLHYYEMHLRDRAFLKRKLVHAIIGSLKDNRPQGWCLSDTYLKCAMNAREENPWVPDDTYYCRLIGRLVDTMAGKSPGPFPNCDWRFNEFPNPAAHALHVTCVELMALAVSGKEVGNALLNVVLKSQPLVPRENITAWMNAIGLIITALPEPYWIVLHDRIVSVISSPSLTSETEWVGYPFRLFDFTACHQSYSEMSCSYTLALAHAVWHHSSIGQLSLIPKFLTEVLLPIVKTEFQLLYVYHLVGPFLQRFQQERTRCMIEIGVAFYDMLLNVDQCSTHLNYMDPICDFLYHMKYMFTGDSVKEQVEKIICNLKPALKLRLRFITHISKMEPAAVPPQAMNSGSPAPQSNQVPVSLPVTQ

pKd [1]: 5.23
SMILES: CC(C)C[C@]1(CCO)C[C@H](CNC(=S)Nc2ccc(-c3c4ccc(=O)cc-4oc4cc(O)ccc34)c(C(=O)O)c2)ON1Cc1ccccc1

Activity [2]: Active
Activity [3]: inactive
SMILES: CC(C)C[C@]1(CCO)C[C@H](CN=[N+]=[N-])ON1Cc1ccccc1
Activity [4]: inactive

pKd [1]: 6.00
SMILES: CC(C)C[C@]1(CCO)C[C@H](CNC(=S)Nc2ccc(-c3c4ccc(=O)cc-4oc4cc(O)ccc34)c(C(=O)O)c2)ON1Cc1ccc2ccccc2c1

Activity [5]: Dose-dependent effect
SMILES: CC(C)C[C@]1(CCO)C[C@H](CN=[N+]=[N-])ON1Cc1ccc(C(F)(F)F)cc1

pKd [1]: 6.23
SMILES: CC(C)C[C@]1(CCO)C[C@H](CNC(=S)Nc2ccc(-c3c4ccc(=O)cc-4oc4cc(O)ccc34)c(C(=O)O)c2)ON1Cc1ccc(C(F)(F)F)cc1

Activity [5]: Dose-dependent effect
Activity [8]: Active
Activity [10]: Active
SMILES: CC(C)C[C@]1(CCO)C[C@H](CN=[N+]=[N-])ON1Cc1ccc(-c2ccccc2)cc1
pIC50 [6]: 4.70
pIC50 [7]: 4.66
pIC50 [9]: 4.72
pIC50 [11]: 4.57
pIC50 ([4]; SK-BR-3, 24 h): 4.85

Activity [5]: Dose-dependent effect
SMILES: CC(C)C[C@]1(CCO)C[C@H](CN=[N+]=[N-])ON1Cc1ccc2ccccc2c1

pKd [1]: 6.21
SMILES: CC(C)C[C@]1(CCO)C[C@H](CNC(=S)Nc2ccc(-c3c4ccc(=O)cc-4oc4cc(O)ccc34)c(C(=O)O)c2)ON1Cc1ccc(-c2ccccc2)cc1
